In brackets after ≈: the same amount, converted by molar mass. Activity calls are given as the source filed them. No cut-off for these calls is given here.
Columns and labels:
[1] = test system: Mycobacterium tuberculosis; assay: Antimycobacterial activity against Mycobacterium tuberculosis H37Rv-GFP infected in mouse RAW264.7 cells after 5 days by confocal microscopic method; assay type: functional, cell-based; settings: RAW264.7, 120 h
Summary of the method: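 Intracellular M. tuberculosis in mouse macrophages. After initial screening at 0.1, 1 and 10 µg/ml, six doses between 0.1 and 1.0 µg/ml were tested to derive IC50.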

[2] = Cytotoxicity against mouse RAW264.7 cells assessed as growth inhibition at 50 uM after 72 hrs by MTT assay relative to control; assay type: cell-based; settings: read-out: GI
Summary of the method: (§1)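 RAW 264.7 mouse macrophage line exposed to compound at 100 and 50 μM for 72 h. Viability by MTT conversion to formazan. Reported as per cent inhibition.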

[3] = test system: Pseudomonas aeruginosa; assay: Antibacterial activity against Pseudomonas aeruginosa at 50 to 100 ug/ml by cup plate agar diffusion method; assay type: functional
Summary of the method: (§2)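 Tested at 50 and 100 μg/ml by cup-plate agar diffusion against E. coli, P. aeruginosa, S. aureus and B. subtilis.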

[4] = test system: Bacillus subtilis; assay: Antibacterial activity against Bacillus subtilis at 50 to 100 ug/ml by cup plate agar diffusion method; assay type: functional; summary of the method: as §2
[5] = test system: Escherichia coli; assay: Antibacterial activity against Escherichia coli at 50 to 100 ug/ml by cup plate agar diffusion method; assay type: functional; summary of the method: as §2
[6] = test system: Staphylococcus aureus; assay: Antibacterial activity against Staphylococcus aureus at 50 to 100 ug/ml by cup plate agar diffusion method; assay type: functional; summary of the method: as §2
[7] = test system: Mycobacterium tuberculosis; assay: Antimycobacterial activity against Mycobacterium tuberculosis H37Rv-GFP infected in mouse RAW264.7 cells assessed as growth inhibition at 1 ug/ml after 5 days by confocal microscopic method; assay type: functional, cell-based
Summary of the method: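 Intracellular M. tuberculosis in mouse macrophages. Initial screen at 0.1, 1 and 10 µg/ml.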

[8] = Cytotoxicity against mouse RAW264.7 cells assessed as growth inhibition at 100 uM after 72 hrs by MTT assay relative to control; assay type: cell-based; settings: read-out: GI; summary of the method: as §1
[9] = test system: Mycobacterium tuberculosis; assay: Inhibition of Mycobacterium tuberculosis His6-tagged InhA expressed in Escherichia coli BL21 (DE3) assessed as decrease in NADH oxidation to NAD+ at 10 uM using 2-trans-decenoyl-CoA as substrate preincubated for 2 hrs followed by substrate and NADH addition measured for 1 min by spectrophotometric method relative to control
Summary of the method: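 Recombinant MTB InhA expressed in E. coli and purified. DD-CoA reduction followed spectrophotometrically as NADH oxidation to NAD+. Fixed non-saturating NADH and DD-CoA, 1% DMSO. Compound at 10 μM; per cent inhibition relative to a no-inhibitor control, which set the maximal rate.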

[10] = Inhibition of Mycobacterium tuberculosis His6-tagged InhA expressed in Escherichia coli BL21 (DE3) assessed as decrease in NADH oxidation to NAD+ using 2-trans-decenoyl-CoA as substrate preincubated for 2 hrs followed by substrate and NADH addition measured for 1 min by spectrophotometric method
Summary of the method: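 Recombinant MTB InhA purified from E. coli. NADH oxidation during DD-CoA reduction read spectrophotometrically, with fixed non-saturating NADH and DD-CoA in 1% DMSO. IC50, the concentration halving enzyme velocity, determined for compounds giving over 50% inhibition at 10 μM.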

[11] = test system: Mycobacterium tuberculosis; assay: Antimycobacterial activity against Mycobacterium tuberculosis H37Rv ATCC 27294 by agar dilution method; assay type: functional
Summary of the method: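 Growth of M. tuberculosis H37Rv (ATCC27294) on agar dilution. Compounds at 50 to 0.78 μg/ml in duplicate. MIC taken as the lowest concentration giving complete growth inhibition. Isoniazid, ethambutol and ofloxacin served as references.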

[12] = test system: Mycobacterium tuberculosis; assay: Stabilization of Mycobacterium tuberculosis InhA assessed as change in melting temperature by sypro orange dye-based differential scanning fluorimetry
Summary of the method: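 Differential scanning fluorimetry of InhA with ligand versus native protein. Heated from 25 °C to 95 °C in 0.1 °C steps with SYPRO Orange. Tm shift taken relative to native protein.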

Compound: COc1ccc(/N=N/C(=N/NC(=O)c2cc(O)c(O)c(O)c2)c2ccccc2)cc1
- IC50 [1]: 0.56 mg/L (≈ 1.38 µM)
- inhibition at 72 h, 50 µM [2]: 4.51%
- Activity [3]: inactive
- Activity [4]: inactive
- Activity [5]: inactive
- Activity [6]: inactive
- growth inhibition (GI) [7]: Active
- inhibition at 72 h, 100 µM [8]: 15%
- inhibition [9]: 69.3%
- IC50 [10]: 5.79 µM
- MIC [11]: 1.92 µM (≈ 0.781 µg/mL)

Compound: CC[C@@H](CO)NCCN[C@@H](CC)CO [ETHAMBUTOL]
- MIC [11]: 7.64 µM (≈ 1.56 µg/mL)

Compound: Cc1ccccc1/N=N/C(=N/NC(=O)c1cc(O)c(O)c(O)c1)c1ccccc1
- inhibition at 72 h, 50 µM [2]: 32.7%
- Activity [3]: inactive
- Activity [4]: inactive
- Activity [5]: inactive
- Activity [6]: inactive
- inhibition at 72 h, 100 µM [8]: 41.5%
- inhibition [9]: 81.4%
- IC50 [10]: 3.32 µM
- MIC [11]: 15.4 µM (≈ 6.01 µg/mL)

Compound: COc1ccccc1/N=N/C(=N/NC(=O)c1cc(O)c(O)c(O)c1)c1ccccc1
- inhibition at 72 h, 50 µM [2]: 46.5%
- Activity [3]: inactive
- Activity [4]: inactive
- Activity [5]: inactive
- Activity [6]: inactive
- inhibition at 72 h, 100 µM [8]: 52.7%
- inhibition [9]: 71.7%
- IC50 [10]: 6.66 µM
- MIC [11]: 4 µM (≈ 1.63 µg/mL)

Compound: O=C(N/N=C(/N=N/c1ccccc1)c1ccccc1)c1cc(O)c(O)c(O)c1
- inhibition at 72 h, 50 µM [2]: 13.6%
- Activity [3]: inactive
- Activity [4]: inactive
- Activity [5]: inactive
- Activity [6]: inactive
- inhibition at 72 h, 100 µM [8]: 41.4%
- inhibition [9]: 42.2%
- MIC [11]: 38.1 µM (≈ 14.3 µg/mL)

Compound: O=C(N/N=C(/N=N/c1ccccc1[N+](=O)[O-])c1ccccc1)c1cc(O)c(O)c(O)c1
- inhibition at 72 h, 50 µM [2]: 2.11%
- Activity [3]: inactive
- Activity [4]: inactive
- Activity [5]: inactive
- Activity [6]: inactive
- inhibition at 72 h, 100 µM [8]: 5.43%
- inhibition [9]: 62.3%
- IC50 [10]: 8.46 µM
- MIC [11]: 14.8 µM (≈ 6.26 µg/mL)

Compound: O=C(N/N=C(/N=N/c1ccccc1Cl)c1ccccc1)c1cc(O)c(O)c(O)c1
- inhibition at 72 h, 50 µM [2]: 24.5%
- Activity [3]: inactive
- Activity [4]: inactive
- Activity [5]: inactive
- Activity [6]: inactive
- inhibition at 72 h, 100 µM [8]: 32.6%
- inhibition [9]: 57.1%
- IC50 [10]: 9.16 µM
- MIC [11]: 15.2 µM (≈ 6.25 µg/mL)

Compound: CC1COc2c(N3CCN(C)CC3)c(F)cc3c(=O)c(C(=O)O)cn1c23 (stereo not given) [OFLOXACIN]
- MIC [11]: 2.16 µM (≈ 0.781 µg/mL)

Compound: NNC(=O)c1ccncc1 [ISONIAZID]
- MIC [11]: 0.72 µM (≈ 0.0987 µg/mL)

Compound: O=C(N/N=C(/N=N/c1ccc(F)cc1)c1ccccc1)c1cc(O)c(O)c(O)c1
- IC50 [1]: 0.62 mg/L (≈ 1.57 µM)
- inhibition at 72 h, 50 µM [2]: 11.8%
- Activity [3]: inactive
- Activity [4]: inactive
- Activity [5]: inactive
- Activity [6]: inactive
- growth inhibition (GI) [7]: Active
- inhibition at 72 h, 100 µM [8]: 23.7%
- inhibition [9]: 87.1%
- IC50 [10]: 3.42 µM
- MIC [11]: 1.98 µM (≈ 0.78 µg/mL)

Compound: O=C(N/N=C(/N=N/c1ccc([N+](=O)[O-])cc1)c1ccccc1)c1cc(O)c(O)c(O)c1
- inhibition at 72 h, 50 µM [2]: 11.1%
- Activity [3]: inactive
- Activity [4]: inactive
- Activity [5]: inactive
- Activity [6]: inactive
- inhibition at 72 h, 100 µM [8]: 34.6%
- inhibition [9]: 57.1%
- IC50 [10]: 8.16 µM
- MIC [11]: 7.42 µM (≈ 3.13 µg/mL)

Compound: O=C(N/N=C(/N=N/c1ccc(Cl)cc1Cl)c1ccccc1)c1cc(O)c(O)c(O)c1
- IC50 [1]: 0.35 mg/L (≈ 0.786 µM)
- inhibition at 72 h, 50 µM [2]: 12.1%
- Activity [3]: inactive
- Activity [4]: inactive
- Activity [5]: inactive
- ΔTm [12]: 2.8 °C
- Activity [6]: inactive
- growth inhibition (GI) [7]: Active
- inhibition at 72 h, 100 µM [8]: 21.5%
- inhibition [9]: 73.2%
- IC50 [10]: 5.22 µM
- MIC [11]: 1.75 µM (≈ 0.78 µg/mL)

Source: ChEMBL document CHEMBL4002632, “Development of gallic acid formazans as novel enoyl acyl carrier protein reductase inhibitors for the treatment of tuberculosis” (Bioorg Med Chem Lett, 2017)
